Data reported in ChEMBL document CHEMBL4622927, “6,6'-Aryl trehalose analogs as potential Mincle ligands” (Bioorg Med Chem, 2020).
Activity calls are given as the source filed them. The rule behind the calls is not given here.

How the values were obtained:
PBMC = test: Induction of IL-6 production in human PBMC measured after 18 to 24 hrs at 0.01 to 100 uM by ELISA; type: functional, cell-based
Summary of the method: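 Freshly Ficoll-isolated PBMCs from healthy adult donors, in RPMI with 5% autologous plasma and counted as viable cells by trypan blue, added to wells with compounds serially diluted in ethanol and dried on. Incubation 18–24 h at 37 °C/5% CO2. Supernatant IL-6 measured by ELISA, read at 450 nm; n=3 independent donors, mean ± SEM.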

[1] = target: T1, C-type lectin domain family 4 member E (Homo sapiens) (UniProt Q9ULY5); test: Agonist activity at human Mincle receptor expressed in HEK cells cotransfected with NF-kappaB SEAP reporter gene assessed as increase in production of SEAP measured after 18 to 24 hrs by SEAP reporter gene-based spectrophotometric method; type: cell-based
T1 sequence (whole entry): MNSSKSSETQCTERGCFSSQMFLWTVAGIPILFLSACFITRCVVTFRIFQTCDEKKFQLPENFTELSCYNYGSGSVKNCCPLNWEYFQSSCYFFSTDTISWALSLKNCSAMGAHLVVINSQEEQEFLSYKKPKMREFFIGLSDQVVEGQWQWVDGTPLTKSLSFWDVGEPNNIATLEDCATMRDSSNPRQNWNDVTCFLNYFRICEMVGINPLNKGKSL
Summary of the method: (§1)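 Compounds serially diluted in EtOH; 10x final concentration coated on well bottoms and solvent evaporated >1 h. HEK-Blue hMincle cells with NF-κB-driven SEAP reporter, grown in DMEM/10% FBS with blasticidin, puromycin and CLR selection, added at 3 × 10^5 cells/well. 18–24 h at 37 °C. HEK-Blue Detection, OD 620–655 nm, fold change over vehicle; n=3. HEK null cells as counter-screen.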

[2] = target: T1, C-type lectin domain family 4 member E (Homo sapiens); test: Agonist activity at human Mincle receptor expressed in HEK cells cotransfected with NF-kappaB SEAP reporter gene assessed as increase in production of SEAP at 20 uM measured after 18 to 24 hrs by SEAP reporter gene-based spectrophotometric method; type: cell-based; summary of the method: as §1

Row | SMILES | Activity [1] | Activity [2] | Activity (PBMC)
1 | O=C(OC[C@H]1O[C@H](O[C@H]2O[C@H](COC(=O)c3cc(C(F)(F)F)ccc3O)[C@@H](O)[C@H](O)[C@H]2O)[C@H](O)[C@@H](O)[C@@H]1O)c1cc(C(F)(F)F)ccc1O | – | – | inactive
2 | O=C(OC[C@H]1O[C@H](O[C@H]2O[C@H](COC(=O)c3cccc(C(F)(F)F)c3O)[C@@H](O)[C@H](O)[C@H]2O)[C@H](O)[C@@H](O)[C@@H]1O)c1cccc(C(F)(F)F)c1O | – | – | inactive
3 | COc1ccc(C(=O)OC[C@H]2O[C@H](O[C@H]3O[C@H](COC(=O)c4ccc(OC)cc4C(F)(F)F)[C@@H](O)[C@H](O)[C@H]3O)[C@H](O)[C@@H](O)[C@@H]2O)c(C(F)(F)F)c1 | – | – | inactive
4 | O=C(OC[C@H]1O[C@H](O[C@H]2O[C@H](COC(=O)c3cc([N+](=O)[O-])cc([N+](=O)[O-])c3)[C@@H](O)[C@H](O)[C@H]2O)[C@H](O)[C@@H](O)[C@@H]1O)c1cc([N+](=O)[O-])cc([N+](=O)[O-])c1 | – | – | Active
5 | Cc1ccc(C(=O)OC[C@H]2O[C@H](O[C@H]3O[C@H](COC(=O)c4ccc(C)cc4C(F)(F)F)[C@@H](O)[C@H](O)[C@H]3O)[C@H](O)[C@@H](O)[C@@H]2O)c(C(F)(F)F)c1 | – | – | inactive

Further lines, with some results ahead:

Row | Activity [1] | Activity [2] | SMILES | Activity (PBMC)
6 | Dose-dependent effect | – | COc1ccc(C(F)(F)F)cc1C(=O)OC[C@H]1O[C@H](O[C@H]2O[C@H](COC(=O)c3cc(C(F)(F)F)ccc3OC)[C@@H](O)[C@H](O)[C@H]2O)[C@H](O)[C@@H](O)[C@@H]1O | inactive
7 | Dose-dependent effect | – | CCCCCCCCCCCCCCCCCCCCCC(=O)OC[C@H]1O[C@H](O[C@H]2O[C@H](COC(=O)CCCCCCCCCCCCCCCCCCCCC)[C@@H](O)[C@H](O)[C@H]2O)[C@H](O)[C@@H](O)[C@@H]1O | –
8 | – | Active | O=C(Cc1ccccc1C(F)(F)F)OC[C@H]1O[C@H](O[C@H]2O[C@H](COC(=O)Cc3ccccc3C(F)(F)F)[C@@H](O)[C@H](O)[C@H]2O)[C@H](O)[C@@H](O)[C@@H]1O | inactive
9 | Dose-dependent effect | – | O=C(OC[C@H]1O[C@H](O[C@H]2O[C@H](COC(=O)c3ccccc3C(F)(F)F)[C@@H](O)[C@H](O)[C@H]2O)[C@H](O)[C@@H](O)[C@@H]1O)c1ccccc1C(F)(F)F | Active
10 | Dose-dependent effect | – | O=C(OC[C@H]1O[C@H](O[C@H]2O[C@H](COC(=O)c3c(C(F)(F)F)cccc3C(F)(F)F)[C@@H](O)[C@H](O)[C@H]2O)[C@H](O)[C@@H](O)[C@@H]1O)c1c(C(F)(F)F)cccc1C(F)(F)F | Active
